Assay outcomes from PubChem BioAssay.
GRK2 inh: human GRK2 inhibition via aptamer displacement | AID 488847 | bead flow cytometry, FAM-aptamer displacement from GRK2 | 330,000 compounds, 0.59% hits | inhibition of aptamer binding, % at 10 µM | P25098;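 active = inhibition of aptamer binding above 40%, roughly 3 SD of noise, on plates passing a quality check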;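 note: median bead fluorescence of bound FAM aptamer so fluorescent compounds give negative values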
Target sequence (P25098 whole entry, looked up): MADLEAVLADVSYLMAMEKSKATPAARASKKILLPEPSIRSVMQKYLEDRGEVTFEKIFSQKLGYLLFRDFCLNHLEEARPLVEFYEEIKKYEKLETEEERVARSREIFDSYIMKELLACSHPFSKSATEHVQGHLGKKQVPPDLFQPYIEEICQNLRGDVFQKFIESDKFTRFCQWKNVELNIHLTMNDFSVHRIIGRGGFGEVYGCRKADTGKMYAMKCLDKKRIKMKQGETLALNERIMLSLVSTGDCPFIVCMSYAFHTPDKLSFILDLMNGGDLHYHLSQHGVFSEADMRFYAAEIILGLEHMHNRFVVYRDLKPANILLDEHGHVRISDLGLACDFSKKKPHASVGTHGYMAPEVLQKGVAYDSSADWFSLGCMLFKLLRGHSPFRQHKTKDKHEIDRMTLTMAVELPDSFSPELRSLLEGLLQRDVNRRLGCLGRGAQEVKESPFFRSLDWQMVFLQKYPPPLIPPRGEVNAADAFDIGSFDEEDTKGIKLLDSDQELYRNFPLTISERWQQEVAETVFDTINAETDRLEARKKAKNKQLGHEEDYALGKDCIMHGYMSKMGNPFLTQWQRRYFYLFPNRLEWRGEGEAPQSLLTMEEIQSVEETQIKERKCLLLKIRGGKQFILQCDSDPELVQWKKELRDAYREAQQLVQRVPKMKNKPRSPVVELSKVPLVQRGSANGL
CAL PDZ FP-1: inhibitors of human CAL PDZ peptide binding; Q9HD26; purified CAL PDZ, TMR-peptide fluorescence polarization, 1 h; inhibition, % at 24.9 µM; 300,000 compounds, 0.92% hits;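 active = mean inhibition of at least 30% with at least half of replicates also reaching 30%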;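 note: 0% = DMSO neutral control and 100% = excess unlabeled competitor peptide PRC23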
DDE Tn7 FP inh: inhibitors of Tn7 peptide binding to human fibrin DD(E) | inhibition, % at 8.3 µM | 370,000 compounds, 0.13% hits | FP displacement of FITC-Tn7 peptide from fibrin DD(E); 0% = median of compound wells per plate | AID 720508 | P02675;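 active = inhibition above the mean of compounds falling within the control limits plus 3 SD of them, cut at about 14% in these data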;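 note: 0% = plate median of compound wells and 100% = 10 µM Aha-Tn7 peptide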
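Assay system: Human clot-derived fibrin DD(E) complex | Buffer or medium: Tris/NaCl/CaCl2 buffer, pH 7.8 | Repeats: One replicate per compound | Benchmarks: Aha-Tn7 high control | Measure: % inhibition scaled between sample-field median and high-control FP | Schedule: 10 min plus 3 h, room temperature | Signal: Fluorescence polarization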
ARNT-TACC3 inh: ARNT/TACC3 interaction disruption; AlphaScreen His-ARNT PAS-B/GST-TACC3 binding, luminescence; TACC3 fragment carries E629A point mutation; inhibition, % at 9.99 µM; 390,000 compounds, 0.66% hits; AID 623870; Q9Y6A5;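 active = mean inhibition of replicates at least 50% and at least half of replicates each reaching 50%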;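 note: 0% = complete ARNT plus TACC3 wells and 100% = ARNT alone without TACC3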
CAL PDZ FP-2: human CAL PDZ-peptide interaction inhibition | Q9HD26 | purified CAL PDZ, TMR-peptide fluorescence polarization, 1 h | inhibition, % at 20 µM | 330,000 compounds, 0.02% hits | AID 504414;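 active = highest replicate inhibition of at least 40%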;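 note: plate controls were DMSO neutral control wells for no effect and unlabeled competitor peptide control wells for full effect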
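Material – purified CerCALP PDZ construct · Detection – FP readout, S and P plane fluorescence · Measure – percent inhibition from loss of millipolarization · Controls – unlabelled peptide for full inhibition, DMSO wells as neutral · Probe or stimulus – TMR-labelled reporter peptide T*-PRC34 bound in PDZ groove · Times – 1 h at RT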
DDE Tn6 FP inh: disrupts Tn6 cyclic peptide binding to fibrin D-Dimer-E complex. 370,000 compounds, 0.21% hits. P02675. inhibition, % at 8.3 µM. Fibrin DD(E) TRITC-Tn6 fluorescence polarization displacement;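 active = inhibition above a per-campaign cutoff: mean of compounds within control limits plus 3 SD, cut at about 15% in these data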;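 note: 0% = median of all compound wells on the plate and 100% = blocking peptide control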
* marks the source's active call; other numbers are inactive results; . = no result given; + = active, no number. Sampled rows, rich in hits. Any-hit rate of the full collection: about 1.8%.

SMILES | GRK2 inh | CAL PDZ FP-1 | DDE Tn7 FP inh | ARNT-TACC3 inh | CAL PDZ FP-2 | DDE Tn6 FP inh
COc1ccc(CCn2c(=S)[nH]c3ccc(N4CCOCC4)cc3c2=O)cc1OC | 1 | 128* | 0 | 0 | 20 | 1
CN(C)c1nc(N/N=C/c2ccccc2O)nc(Nc2ccc(F)cc2)n1 | 0 | 3 | -6 | 47* | 0 | -7
O=C(COC(=O)COc1ccc(Br)cc1)NCC1CCCO1 (stereo not given) | 1 | 91* | -3 | -1 | 0 | 3
COCc1cn(CC[C@@H]2CC[C@@H](NC(=O)c3ccncc3)[C@@H](CO)O2)nn1 | . | . | . | 1 | . | .
NNC(=O)Cn1nc2n(c1=O)-c1ccccc1SC2 | 0 | -7 | 5 | -3 | -1 | 5
CCOCC(=O)Nc1cccc(OC)c1 | 3 | 66* | 4 | 1 | -1 | -2
CCOc1ccccc1N1C(=O)CN(Cc2ccc(OC)c(OC)c2)C1=S | 2 | 48* | 6 | -12 | . | -6
CSc1ccc(/C=C(/NC(=O)c2ccco2)C(=O)N2CCCCCC2)cc1 | 2 | -7 | -4 | 5 | 0 | -1
COc1ccc(CN2C(=O)c3cccnc3C2=O)cc1S(=O)(=O)N1CC(C)CC(C)C1 (stereo not given) | 2 | 4 | -1 | 29* | -1 | 4
Cc1ccccc1/C=N/n1c(-c2ccccn2)n[nH]c1=S | 8 | -6 | 5 | 71* | -1 | 5
CCS(=O)(=O)Nc1ccc2c(c1)C(=O)N(C)[C@@H]1CC[C@H](CC(=O)NCCCN3CCOCC3)O[C@H]1CO2 | . | . | 2 | -6 | . | -3
Cc1ccc(SCc2nc(N)nc(Nc3ccccc3C)n2)c(C)c1 | 1 | -1 | 0 | 3 | -2 | 1
COC(=O)c1ccccc1NC1=C/C(=N\S(=O)(=O)c2ccc(C(=O)O)cc2)c2ccccc2C1=O | 3 | 0 | . | 72* | 2 | .
O=C(COC(=O)c1ccc(Cl)c(S(=O)(=O)N2CCCCC2)c1)NC1CCCCC1 | . | . | -7 | . | . | 4
COc1ccc(-c2nc3ccccc3c(=O)n2O)cc1 | 0 | -1 | -3 | -1 | . | -2
Cc1c(NC(=O)CN2C(=O)c3ccc([N+](=O)[O-])cc3C2=O)c(=O)n(-c2ccccc2)n1C | 1 | 55* | 4 | 1 | -1 | 3
CC(Nc1nc(-c2ccc(F)cc2)cs1)c1nc2cc(Cl)c(Cl)cc2n1CCOCCO (stereo not given) | 1 | -3 | 7 | -3 | 0 | 2
C/C(=N\NC(=O)c1cc(-c2ccncc2)nc2ccccc12)c1ccc(OC(F)F)cc1 | 0 | 70* | 10 | -2 | 0 | 1
Cc1cn(CC(=O)NCc2ccccn2)c(=O)[nH]c1=O | . | + | -1 | -5 | 0 | -6
Cc1cccn2c(=O)c3cc(C(=O)NCc4ccc(F)cc4)c(=N)n(CC4CCCO4)c3nc12 (stereo not given) | 7 | -1 | 1 | 0 | -3 | -4
COc1cc(OC)c(OC)cc1/C=N/NC(=O)c1ccc2nc[nH]c2c1 | 0 | 1 | 3 | 4 | -1 | 2
Cc1ccc(/C=C2\C(=O)Nc3ccccc32)o1 | 4 | 1 | 8 | 10 | -1 | -1
COc1ccc(S(=O)(=O)N2CCOC2CNC(=O)C(=O)NCc2ccc3c(c2)OCO3)cc1OC (stereo not given) | 0 | -3 | 0 | -1 | -2 | 4
COc1cc(/C=N\NC(=O)c2sc(N)nc2C)cc(OC)c1OC | 1 | 4 | -3 | 49* | -2 | -8
CC(C(=O)NC(C)(C)C)N(C(=O)CS(=O)CC(=O)Nc1ccc(F)cc1)c1ccccc1F (stereo not given) | 0 | 33* | 5 | 5 | 1 | -3
Cc1nc2ccc(C(=O)N/N=C/c3ccccc3O)cc2[nH]1 | 0 | -4 | 3 | 93* | -3 | -11
CCCn1c(=O)c2sccc2n2c(CCCC(=O)NCc3cccnc3)nnc12 | 0 | -2 | 1 | -3 | -2 | -1
O=C(NCCCn1ccnc1)/C(=C\c1cccs1)NC(=O)c1ccco1 | 41* | 0 | 5 | 2 | 0 | -1
